# Results from different studies.
# Organism: Staphylococcus aureus
Compound,effect on,method,strain,tested at,time,quantity,result
CNC(=O)c1ccc(C)c(-n2c(C)cc(OCc3ccc(F)cc3F)c(Br)c2=O)c1,microbial growth,,NCTC8325,,,MIC,> 30 µM
COc1ccc2nc(-n3nc(CC(C)C)c4c3-c3ccccc3C4=O)sc2c1,microbial growth,well diffusion,NCIM5021,125 µg/mL,,inhibition zone,12 mm
O=C1NC(=S)N/C1=C\c1ccc(-c2ccc(N(c3ccccc3)c3ccccc3)cc2)c2ccccc12,microbial killing,broth dilution,ATCC43300,,,MBC,> 1000 µg/mL
COc1ccc2nc(-n3nc(C)c4c3-c3ccccc3C4=O)sc2c1,microbial growth,well diffusion,NCIM5021,1000 µg/mL,,inhibition zone,13 mm
CCc1cccc(CC)c1NC(=O)N1Cc2[nH]nc(NC(=O)c3ccc(N4CCN(C)CC4)cc3)c2C1,microbial growth,,NCTC8325,,,MIC,> 30 µM
O=C1NC(=S)S/C1=C\c1c2ccccc2c(-c2ccc(N(c3ccccc3)c3ccccc3)cc2)c2ccccc12,microbial killing,broth dilution,ATCC25923,,,MBC,> 1000 µg/mL
[H]/N=C(/N)N[C@H]1[C@H](O)[C@@H](O)[C@H](O[C@@H]2O[C@@H](C)[C@](O)(C=O)[C@H]2O[C@@H]2O[C@@H](CO)[C@H](O)[C@@H](O)[C@@H]2NC)[C@@H](N/C(N)=N\[H])[C@@H]1O,microbial growth,well diffusion,NCIM5021,500 µg/mL,,inhibition zone,22 mm
O=C(O)CN1C(=O)/C(=C/c2ccc(-c3ccc(N(c4ccccc4)c4ccccc4)cc3)c3ccccc23)NC1=S,microbial killing,broth dilution,ATCC6538,,,MBC,> 1000 µg/mL
CC(=O)c1c(C)c2cnc(Nc3ccc(N4CCNCC4)cn3)nc2n(C2CCCC2)c1=O,microbial growth,,NCTC8325,,,MIC,> 30 µM
CN[C@H](CC(C)C)C(=O)N[C@H]1C(=O)N[C@@H](CC(N)=O)C(=O)N[C@H]2C(=O)N[C@H]3C(=O)N[C@H](C(=O)N[C@H](C(=O)O)c4cc(O)cc(O)c4-c4cc3ccc4O)[C@H](O)c3ccc(c(Cl)c3)Oc3cc2cc(c3O[C@@H]2O[C@H](CO)[C@@H](O)[C@H](O)[C@H]2O[C@H]2C[C@](C)(N)[C@H](O)[C@H](C)O2)Oc2ccc(cc2Cl)[C@H]1O,microbial growth,disc diffusion,ATCC29213,250 µg/disc,24 h,inhibition zone,21 mm
